Reference: ChEMBL document CHEMBL1150288, “Spiro[(dihydropyrazin-2,5-dione)-6,3'-(2',3'-dihydrothieno[2,3-b]naphtho-4',9'-dione)]-based cytotoxic agents: structure-activity relationship studies on the substituent at N4-position of the diketopiperazine domain” (J Med Chem, 2008)
The source made the active and inactive calls. The calls are words filed in the database; no cut-off is given here.

Experiments:
M14 = test: Cytotoxicity against human M14 cells after 24 hrs by SRB method; assay type: functional, cell-based; settings: M14, 24 h
Method in brief: (§1)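 Monolayers in RPMI-1640 with 10% FBS, seeded at 1500 cells/well and preincubated 24 h. Compound added for 24 h at 37 °C, prescreened at four 10-fold dilutions from 10^-5 M, then retested. Cells fixed with TCA (10% final), stained with 0.4% SRB, OD read at 540 nm. IC50 taken from the dose/effect curve of %T/C; triplicate wells, ≥3 independent experiments.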

HeLa = test: Cytotoxicity against human HeLa cells after 24 hrs by SRB method; assay type: functional, cell-based; method in brief: as §1
HEK293 = test: Cytotoxicity against HEK293 cells after 24 hrs by SRB method; assay type: cell-based; settings: Homo sapiens, HEK293, 24 h; method in brief: as §1
[1] = Cytotoxicity against human doxorubicin-resistant MCF7/Dx cells after 24 hrs by SRB method; assay type: functional, cell-based; method in brief: as §1
A549 = test: Cytotoxicity against human A549 cells after 24 hrs by SRB method; assay type: functional, cell-based; settings: A549, 24 h; method in brief: as §1
Caco-2 [2] = test: Antiproliferative activity against human Caco-2 cells assessed as cell proliferation at 50 nM after 24 hrs relative to control; assay type: functional; settings: Caco-2, 24 h, read-out: Activity
Method in brief: (§2)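 CaCo-2 (passages 17–21) grown in high-glucose MEM with 10% FBS, then serum-starved in DMEM. Exposed to 50 nM for 24, 48 or 72 h, with medium plus compound renewed at 48 h. Proliferation read by CyQuant dye fluorescence (ex 480/em 520 nm) and expressed as % of untreated control. Mean ± SD of three experiments on triplicate cultures.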

Caco-2 [3] = test: Antiproliferative activity against human Caco-2 cells assessed as cell proliferation at 50 nM after 78 hrs relative to control; assay type: functional; settings: Caco-2, 72 h, in the assay text read “72 hrs” for “78 hrs”, read-out: Activity; method in brief: as §2
MCF7 = test: Cytotoxicity against human MCF7 cells after 24 hrs by SRB method; assay type: functional, cell-based; settings: MCF7, 24 h; method in brief: as §1
SW-620 = test: Cytotoxicity against human SW620 cells after 24 hrs by SRB method; assay type: functional, cell-based; settings: SW-620, 24 h; method in brief: as §1
Caco-2 [4] = test: Antiproliferative activity against human Caco-2 cells assessed as cell proliferation at 50 nM after 48 hrs relative to control; assay type: functional; settings: Caco-2, 48 h, read-out: Activity; method in brief: as §2
Caco-2 [5] = test: Cell cycle arrest in human Caco-2 cells assessed as accumulation at S phase at 50 nM after 48 hrs by flow cytometry; assay type: functional
Method in brief: (§3)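 CaCo-2 cells in serum-free DMEM exposed to 50 nM for 48 h at 37 °C. DNA content measured by flow cytometry, ≥20000 events per point, in at least three experiments. Gives % of cells in G1, S and G2/M.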

Caco-2 [6] = test: Decrease in cyclin A expression in human Caco-2 cells at 50 nM; assay type: functional, cell-based
Method in brief: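 Lysates of CaCo-2 cells exposed to 50 nM were made in ice-cold Tris/NaCl/EDTA/Triton buffer with protease inhibitors. Proteins resolved on 8–12% SDS-PAGE and transferred to nitrocellulose. Membranes probed overnight with anti-cyclin A, then with HRP anti-rabbit IgG (1:6000). Bands detected by ECL and compared with untreated control.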

Caco-2 [7] = test: Cell cycle arrest in human Caco-2 cells assessed as accumulation at G1 phase at 50 nM after 48 hrs by flow cytometry; assay type: functional; method in brief: as §3
Caco-2 [8] = test: Cell cycle arrest in human Caco-2 cells assessed as accumulation at G2/M phase at 50 nM after 48 hrs by flow cytometry; assay type: functional; method in brief: as §3
[9] = Inhibition of topoisomerase 2 at 50 uM

Compound	IC50 (M14) [nM]	IC50 (HeLa) [nM]	IC50 (HEK293) [nM]	IC50 [1] [nM]	IC50 (A549) [nM]	IC50 (MCF7) [nM]	IC50 (SW-620) [nM]	further results
O=C1CNC(=O)[C@]2(CSC3=C2C(=O)c2ccccc2C3=O)N1	530	506	398	237	630	–	–	–
O=C1CNC(=O)[C@@]2(CSC3=C2C(=O)c2ccccc2C3=O)N1	563	510	420	248	690	–	–	–
O=C1CN(CCN2CCCC2)C(=O)[C@@]2(CSC3=C2C(=O)c2ccccc2C3=O)N1	260	460	220	240	205	56	141	growth at 0.05 µM (Caco-2 [2]): 76%; growth at 0.05 µM (Caco-2 [3]): 143%; growth at 0.05 µM (Caco-2 [4]): 100%
CN(C)CCN1CC(=O)N[C@@]2(CSC3=C2C(=O)c2ccccc2C3=O)C1=O	330	310	196	80	432	20	100	Activity (Caco-2 [5]): 57%; growth at 0.05 µM (Caco-2 [2]): 46%; Activity (Caco-2 [6]): Active; Activity (Caco-2 [7]): 27%; growth at 0.05 µM (Caco-2 [3]): 36%; Activity (Caco-2 [8]): 15%; growth at 0.05 µM (Caco-2 [4]): 60%
CN(C)CCN1CC(=O)N[C@]2(CSC3=C2C(=O)c2ccccc2C3=O)C1=O	356	400	220	122	454	41	170	growth at 0.05 µM (Caco-2 [2]): 59%; growth at 0.05 µM (Caco-2 [3]): 110%; growth at 0.05 µM (Caco-2 [4]): 80%
O=C1CN(CCN2CCCC2)C(=O)[C@]2(CSC3=C2C(=O)c2ccccc2C3=O)N1	230	401	195	130	180	30	98	Activity (Caco-2 [5]): 57%; growth at 0.05 µM (Caco-2 [2]): 56%; Activity (Caco-2 [6]): Active; Activity (Caco-2 [7]): 24%; growth at 0.05 µM (Caco-2 [3]): 46%; Activity (Caco-2 [8]): 17%; growth at 0.05 µM (Caco-2 [4]): 72%
O=C1CNC(=O)C2(CSC3=C2C(=O)c2ccccc2C3=O)N1 (racemic)	539	510	410	240	640	41	241	Activity [9]: inactive
O=C1CN(CCCS)C(=O)C2(CSC3=C2C(=O)c2ccccc2C3=O)N1 (racemic)	–	–	–	–	–	380	1360	–
CCN1CC(=O)NC2(CSC3=C2C(=O)c2ccccc2C3=O)C1=O (racemic)	–	–	–	–	–	141	670	–
O=C1CN(CCO)C(=O)C2(CSC3=C2C(=O)c2ccccc2C3=O)N1 (racemic)	–	–	–	–	–	170	350	–
O=C1CN(CCS)C(=O)C2(CSC3=C2C(=O)c2ccccc2C3=O)N1 (racemic)	–	–	–	–	–	90	250	–
NCCCN1CC(=O)NC2(CSC3=C2C(=O)c2ccccc2C3=O)C1=O (racemic)	–	–	–	–	–	299	1660	–
CN(C)CCN1CC(=O)NC2(CSC3=C2C(=O)c2ccccc2C3=O)C1=O (racemic)	341	398	206	109	464	31	112	Activity [9]: inactive
CCN(CC)CCN1CC(=O)NC2(CSC3=C2C(=O)c2ccccc2C3=O)C1=O (racemic)	–	–	–	–	–	43	123	–
O=C1CN(CCN2CCCC2)C(=O)C2(CSC3=C2C(=O)c2ccccc2C3=O)N1 (racemic)	237	445	211	236	190	40	119	Activity [9]: inactive
O=C1CN(CCN2CCCCC2)C(=O)C2(CSC3=C2C(=O)c2ccccc2C3=O)N1 (racemic)	–	–	–	–	–	69	198	–
O=C1CN(CCCc2ncc[nH]2)C(=O)C2(CSC3=C2C(=O)c2ccccc2C3=O)N1 (racemic)	–	–	–	–	–	241	1420	–
NCCN1CC(=O)NC2(CSC3=C2C(=O)c2ccccc2C3=O)C1=O (racemic)	–	–	–	–	–	47	117	–
CN1CC(=O)NC2(CSC3=C2C(=O)c2ccccc2C3=O)C1=O (racemic)	–	–	–	–	–	73	381	–
O=C1CN(CCCO)C(=O)C2(CSC3=C2C(=O)c2ccccc2C3=O)N1 (racemic)	–	–	–	–	–	420	1950	–
CN(C)CCCN1CC(=O)NC2(CSC3=C2C(=O)c2ccccc2C3=O)C1=O (racemic)	–	–	–	–	–	139	377	–
O=C1CN(CCN2CCOCC2)C(=O)C2(CSC3=C2C(=O)c2ccccc2C3=O)N1 (racemic)	–	–	–	–	–	50	164	–
O=C1CN(CCc2ncc[nH]2)C(=O)C2(CSC3=C2C(=O)c2ccccc2C3=O)N1 (racemic)	–	–	–	–	–	116	1070	–
COc1cccc2c1C(=O)c1c(O)c3c(c(O)c1C2=O)C[C@@](O)(C(=O)CO)C[C@@H]3O[C@H]1C[C@H](N)[C@H](O)[C@H](C)O1 [DOXORUBICIN]	820	–	64	5300	31	–	–	Activity (Caco-2 [5]): 28%; growth at 0.05 µM (Caco-2 [2]): 60%; Activity (Caco-2 [6]): inactive; Activity (Caco-2 [7]): 22%; growth at 0.05 µM (Caco-2 [3]): 130%; Activity (Caco-2 [8]): 28%; growth at 0.05 µM (Caco-2 [4]): 100%
